Reference: ChEMBL document CHEMBL3351723, “New derivatives of lupane triterpenoids disturb breast cancer mitochondria and induce cell death” (Bioorg Med Chem, 2014)
Calls of active or inactive are those of the source. The calls are words filed in the database; no cut-off is given here.

Legend:
[1] = system: Liver microsome; assay: Effect on mitochondrial transmembrane potential in Wistar Han rat liver mitochondria energized with succinate assessed as mitochondrial transmembrane electropotential at 1.333 ug/mg of protein (reference value: 204.2 +/- 5.6 mV); type: functional
Procedure, shortened: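 Isolated male Wistar rat liver mitochondria (1.5 mg protein) in 125 mM sucrose, 65 mM KCl, 5 mM KH2PO4, 2.5 mM MgCl2, 5 mM HEPES pH 7.4, 30°C, with 3 μM TPP+. Compound added for 1 min, then 10 mM succinate plus 3 μM rotenone. State 3 started with ADP (83.3 nmol/mg protein). ΔΨ read with a TPP+-selective electrode and calculated by the Kamo equation without binding correction.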

[2] = Cytotoxicity against human MCF12A cells at 0.125 to 2 ug/ml after 1 to 5 days by sulforhodamine B assay; type: cell-based; conditions: mcf-12a
Procedure, shortened: (§1)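 Non-tumor cells seeded at 2×10^4 cells/ml and treated 24 h after seeding, in high-glucose DMEM with pyruvate, 10% FBS and penicillin-streptomycin, 37°C, 5% CO2. Compound exposure 0.125–2 μg/ml for 1, 3 and 5 days, with vehicle controls. Cells fixed and stained with sulforhodamine B for total cell mass. Data given as % of untreated control at each time point; five independent experiments.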

[3] = system: BJ; assay: Cytotoxicity against human BJ cells at 0.125 to 2 ug/ml after 1 to 5 days by sulforhodamine B assay; type: cell-based; procedure, shortened: as §1
[4] = system: Hs-578T; assay: Cytotoxicity against human Hs578T cells at 0.125 to 2 ug/ml after 1 to 5 days by sulforhodamine B assay; type: functional, cell-based
Procedure, shortened: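 Sulforhodamine B growth assay in high-glucose DMEM with 10% FBS. Cancer cells seeded at 1×10^4 cells/ml; compound (0.125–2 μg/ml) added 24 h after seeding and left for 1, 3 or 5 days. Cells fixed, total mass stained. Expressed as % of untreated cells at the same time point. Mean ± SEM, five independent experiments.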

[5] = Cell cycle arrest against human Hs578T cells assessed as increase in cells at G0/G1 phase at 0.5 ug/ml after 24 to 48 hrs by propidium iodide staining based flow cytometry; type: functional; conditions: Hs-578T
Procedure, shortened: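 Log-phase Hs578T cells exposed 24 and 48 h to 0.5 μg/ml. Adherent plus floating cells fixed in cold 70% ethanol, kept overnight at -20°C, washed into PBS-T (132 mM NaCl, 4 mM KCl, 1.2 mM NaH2PO4, 0.1% Tween). Treated with 20 μg/ml RNase for 45 min at 37°C, then propidium iodide for 30 min at 37°C. Phase percentages read by flow cytometry. Mean ± SEM, 5 experiments.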

[6] = system: Hs-578T; assay: Induction of apoptosis in human Hs578T cells assessed as increase in p53 protein at 1 ug/ml after 24 hrs by Western blot analysis; type: functional, cell-based
Procedure, shortened: (§2)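 About 1.0×10^6 attached and floating HS578T cells, treated 24 h at 1 μg/ml, were lysed in HEPES/sucrose buffer with DTT, PMSF and protease inhibitors. Extracts were stored at -80°C, then p53 and cyclophilin D were semi-quantified by Western blot. Six experiments, mean ± SEM.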

[7] = system: Hs-578T; assay: Induction of apoptosis in human Hs578T cells assessed as increase in cyclophilin D protein at 1 ug/ml after 24 hrs by Western blot analysis; type: functional, cell-based; procedure, shortened: as §2
[8] = system: Hs-578T; assay: Effect on Bcl2 protein level in human Hs578T cells at 1 ug/ml after 24 hrs by Western blot analysis; type: functional, cell-based
[9] = system: Liver microsome; assay: Induction of mitochondrial function disruption in Wistar Han rat liver mitochondria energized with succinate assessed as State-3 level per mg of protein measured at 0.067 ug/mg of protein (reference value: 130.8 +/- 24.1 nmol/mg protein/min); type: functional
[10] = system: Liver microsome; assay: Induction of mitochondrial function disruption in Wistar Han rat liver mitochondria energized with succinate assessed as State-3 level per mg of protein measured at 0.133 ug/mg of protein (reference value: 130.8 +/- 24.1 nmol/mg protein/min); type: functional
[11] = system: Liver microsome; assay: Induction of mitochondrial function disruption in Wistar Han rat liver mitochondria energized with succinate assessed as State-3 level per mg of protein measured at 0.333 ug/mg of protein (reference value: 130.8 +/- 24.1 nmol/mg protein/min); type: functional
[12] = system: Liver microsome; assay: Induction of mitochondrial function disruption in Wistar Han rat liver mitochondria energized with succinate assessed as State-4 level per mg of protein measured at 0.067 ug/mg of protein (reference value: 33.5 +/- 7.5 nmol/mg protein/min); type: functional
[13] = system: Liver microsome; assay: Induction of mitochondrial function disruption in Wistar Han rat liver mitochondria energized with succinate assessed as State-4 level per mg of protein measured at 0.333 ug/mg of protein (reference value: 33.5 +/- 7.5 nmol/mg protein/min); type: functional
[14] = system: Liver microsome; assay: Induction of mitochondrial function disruption in Wistar Han rat liver mitochondria energized with succinate assessed as respiratory control ratio measured at 0.067 ug/mg of protein (reference value: 4.1 +/- 0.5 no_unit); type: functional
[15] = system: Liver microsome; assay: Induction of mitochondrial function disruption in Wistar Han rat liver mitochondria energized with succinate assessed as respiratory control ratio measured at 1.333 ug/mg of protein (reference value: 4.1 +/- 0.5 no_unit); type: functional
[16] = Cytotoxicity against human Hs578T cells assessed as decrease in live cells at 1 ug/ml for 24 to 48 hrs by flow cytometry; type: functional; conditions: Hs-578T
Procedure, shortened: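 Hs578T seeded at 2.5×10^4 cells/ml, exposed to 1 μg/ml or DMSO for 24 and 48 h. Cells trypsinized and resuspended in HEPES-buffered saline with 15 mM glucose. Stained 15 min at 37°C with 1 μM ethidium homodimer and 0.1 μM calcein-AM. Green (calcein) and red (ethidium homodimer) signals read by flow cytometry. Mean ± SEM, 6 experiments.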

[17] = Induction of apoptosis in human Hs578T cells assessed as distribution of mitochondrial polarization and morphology at 0.25 ug/ml after 6 hrs by confocal microscopy; type: functional, cell-based; conditions: Hs-578T
Procedure, shortened: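 Cells were seeded on glass coverslips and left to attach for 24 h. They were then exposed to vehicle or 0.25 μg/ml compound for 6 h. For the last 30 min they were loaded with 100 nM TMRM in saline buffer with 15 mM glucose, and the probe was kept present during imaging. Mitochondrial polarization and morphology were imaged by fluorescence microscopy, and the TMRM fluorescence standard deviation was quantified. Four independent preparations, mean ± SEM.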

[18] = system: MDA-MB-231; assay: Cytotoxicity against human MDA-MB-231 cells at 0.125 to 2 ug/ml after 1 to 5 days by sulforhodamine B assay in presence of taxol; type: functional, cell-based
[19] = system: Hs-578T; assay: Cytotoxicity against human Hs578T cells at 0.125 to 2 ug/ml after 1 to 5 days by sulforhodamine B assay in presence of taxol; type: functional, cell-based
[20] = system: MCF7; assay: Cytotoxicity against human MCF7 cells at 0.125 to 2 ug/ml after 1 to 5 days by sulforhodamine B assay in presence of taxol; type: functional, cell-based
[21] = system: Liver microsome; assay: Reduction in ADP-induced mitochondrial transmembrane electropotential in Wistar Han rat liver mitochondria energized with succinate at >0.7 ug/mg of protein; type: functional
[22] = system: Liver microsome; assay: Effect on mitochondrial transmembrane potential in Wistar Han rat liver mitochondria energized with succinate assessed as mitochondrial transmembrane electropotential at 0.06 ug/mg of protein (reference value: 216.0 +/- 7.4 mV); type: functional

For C=C(C)[C@@H]1CC[C@]2(COC(=O)CC[n+]3ccc(N(C)C)cc3)CC[C@]3(C)[C@H](CC[C@@H]4[C@@]5(C)CC[C@H](OC(=O)CC[n+]6ccc(N(C)C)cc6)C(C)(C)[C@@H]5CC[C@]43C)[C@@H]12.[Cl-].[Cl-], the Activity [1] was 199 mV, the Activity [2] was “Toxic” and the Activity [3] was “Toxic”. The inhibition [4] was “Active”, the Activity [5] was “Active” and the Activity [6] was “Active”. The Activity [7] was “Active”, the Activity [8] was “inactive” and the Activity [9] was 127 nmol/min. The Activity [10] was 111 nmol/min, the Activity [11] was 121 nmol/min and the Activity [12] was 29.4 nmol/min. For the same compound, the Activity [13] was 29.1 nmol/min, the Ratio [14] was 4.3 and the Ratio [15] was 4.3.
In the case of C=C(C)[C@@H]1CC[C@]2(COC(=O)C(CC)[n+]3ccc(N(C)C)cc3)CC[C@]3(C)[C@H](CC[C@@H]4[C@@]5(C)CC[C@H](OC(=O)C(CC)[n+]6ccc(N(C)C)cc6)C(C)(C)[C@@H]5CC[C@]43C)[C@@H]12 (some centres not stated), the Activity [5] is reported as “Active”, the inhibition at 1 µg/mL [16] is reported as 10% and the Activity [6] is reported as “Active”. For the same compound, the Activity [7] was “Active”, the Activity [8] was “inactive” and the Activity [17] was “Active”. It also gave an Activity [9] of 130 nmol/min, an Activity [10] of 131 nmol/min and an Activity [11] of 132 nmol/min. The Activity [12] was 24.1 nmol/min, the Activity [13] was 23.2 nmol/min and the Ratio [14] was 3. The Ratio [15] was 3.2.
In the case of C=C(C)[C@@H]1CC[C@]2(COC(=O)C[n+]3ccc(N(C)C)cc3)CC[C@]3(C)[C@H](CC[C@@H]4[C@@]5(C)CC[C@H](OC(=O)C[n+]6ccc(N(C)C)cc6)C(C)(C)[C@@H]5CC[C@]43C)[C@@H]12.[Cl-].[Cl-], the Activity [2] is reported as “Toxic”, the Activity [3] is reported as “Non-toxic” and the inhibition [18] is reported as “Active”. For the same compound, the inhibition [19] was “Active”, the inhibition [20] was “Active” and the Activity [5] was “Active”. The inhibition at 1 µg/mL [16] was 10%, the Activity [6] was “Active” and the Activity [7] was “Active”. For the same compound, the Activity [8] was “inactive”, the Activity [17] was “Active” and the inhibition [21] was “Active”. For the same compound, the Activity [9] was 132 nmol/min, the Activity [10] was 130 nmol/min and the Activity [11] was 136 nmol/min. For the same compound, the Activity [12] was 24.5 nmol/min, the Activity [13] was 34.8 nmol/min and the Ratio [14] was 4.1. For the same compound, the Ratio [15] was 4 and the Activity [22] was 209 mV.
In the case of C=C(C)[C@@H]1CC[C@]2(COC(=O)C[N+](C)(C)C(C)C)CC[C@]3(C)[C@H](CC[C@@H]4[C@@]5(C)CC[C@H](OC(=O)C[N+](C)(C)C(C)C)C(C)(C)[C@@H]5CC[C@]43C)[C@@H]12.[Cl-].[Cl-], the Activity [2] is reported as “Non-toxic”, the inhibition [4] is reported as “Active” and the inhibition [18] is reported as “Active”. The inhibition [19] was “Active”, the inhibition [20] was “Active” and the Activity [5] was “Active”. The inhibition at 1 µg/mL [16] was 10%, the Activity [6] was “Active” and the Activity [7] was “Active”. The Activity [8] was “inactive”, the Activity [17] was “Active” and the inhibition [21] was “Active”. It also gave an Activity [9] of 117 nmol/min, an Activity [10] of 121 nmol/min and an Activity [11] of 121 nmol/min. It also gave an Activity [12] of 27.5 nmol/min, an Activity [13] of 27.2 nmol/min and a Ratio [14] of 4. The Ratio [15] was 4.2.
